Activity calls are given as the source filed them. No cut-off for these calls is given here.
Columns and labels:
[1] = target: T1, Toll-like receptor 4 (Mus musculus) (UniProt Q9QUK6); test: Inhibition of TLR4 in ovalbumin pulsed BALB/c mouse BMDC co-cultured with DO-11.10 CD4+ T cells assessed as reduction of LPS-induced IL-17 production at 5 ug/mL after 3 days by ELISA; type: cell-based; conditions: T-cell
T1 sequence (whole entry): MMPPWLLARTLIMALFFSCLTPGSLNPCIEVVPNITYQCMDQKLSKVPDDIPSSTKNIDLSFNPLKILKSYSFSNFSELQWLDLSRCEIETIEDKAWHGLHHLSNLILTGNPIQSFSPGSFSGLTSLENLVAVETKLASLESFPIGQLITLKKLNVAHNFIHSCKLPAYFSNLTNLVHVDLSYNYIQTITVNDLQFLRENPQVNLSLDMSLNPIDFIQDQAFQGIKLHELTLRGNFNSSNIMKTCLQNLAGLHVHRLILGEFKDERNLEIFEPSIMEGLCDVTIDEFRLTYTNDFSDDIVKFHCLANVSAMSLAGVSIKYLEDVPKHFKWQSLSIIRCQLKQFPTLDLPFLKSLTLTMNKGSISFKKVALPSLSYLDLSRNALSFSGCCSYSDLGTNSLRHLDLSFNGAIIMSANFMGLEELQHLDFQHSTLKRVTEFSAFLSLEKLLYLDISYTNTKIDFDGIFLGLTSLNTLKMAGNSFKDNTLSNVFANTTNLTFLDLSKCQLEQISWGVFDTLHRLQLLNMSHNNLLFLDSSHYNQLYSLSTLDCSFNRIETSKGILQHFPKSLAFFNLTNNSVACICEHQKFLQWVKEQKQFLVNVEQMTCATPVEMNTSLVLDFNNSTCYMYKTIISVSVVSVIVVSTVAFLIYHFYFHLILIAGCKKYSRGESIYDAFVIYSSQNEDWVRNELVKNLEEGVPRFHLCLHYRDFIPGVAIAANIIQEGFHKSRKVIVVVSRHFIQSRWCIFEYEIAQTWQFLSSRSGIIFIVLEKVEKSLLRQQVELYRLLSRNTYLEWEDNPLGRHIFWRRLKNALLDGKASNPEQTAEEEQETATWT
In short: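 BALB/c bone marrow DCs ± compound (5 μg/mL) were treated ± S. minnesota LPS and pulsed with OVA peptide (0–300 nM). They were cocultured 3 days with naive CD4+CD62L+ DO.11.10 T cells, and IL-17A was measured by ELISA. Values are mean ± SD of duplicates from two experiments.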

BMDC = test: Antiinflammatory activity in mouse BMDC assessed as downregulation of TLR4 expression; type: functional
Mus musculus [2] = test: Antiinflammatory activity in DBA/1 mouse collagen-induced arthritis model assessed as reduction in number of gammadelta+ T cells at 50 ug/kg, sc administered 2 days prior to collagen challenge continued till day 21 post collagen challenge; type: functional, organism-based; conditions: T-cell
In short: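 Dosing was 1 μg/dose or PBS given subcutaneously on days −2, 0 and 21 of CIA. Total, CD4+, CD8+ and γδ T cell numbers in draining lymph nodes were counted by flow cytometry for each mouse. Naive mice not exposed to collagen served as a further control (naive n = 7; PBS and treated n = 13).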

Mus musculus [3] = test: Antiinflammatory activity in DBA/1 mouse collagen-induced arthritis model assessed as reduction of hind paw width at 50 ug/kg, sc administered 2 days prior to collagen challenge continued till day 21 post collagen challenge; type: functional, organism-based
In short: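 Collagen-induced arthritis mice were dosed subcutaneously (1 μg/dose) or given PBS on days −2, 0 and 21. Arthritis was scored clinically and hind paw width measured. Incidence was the % of mice with severity score ≥2 (cumulative) or ≥4 (high score). Results are mean ± SEM. Scores n = 13 per group, pooled from two experiments; paw width n = 7, from a single experiment.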

TLR2/TLR6 (Mus musculus) = TLR2/TLR6 (Mus musculus) (UniProt Q9QUN7+Q9EPW9); test: Inhibition of TLR2/6-mediated NFkappaB p65 activation in BLP-stimulated BALB/c mouse BMDM at 5 ug/ml preincubated for 18 hrs followed by BLP challenge measured after 1 hr by TransAM ELISA; type: protein-complex assay
In short: (§1)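 Bone marrow macrophages (4 × 10^6/well) had their medium changed after 24 h, were pretreated with compounds at 5 μg/mL for 18 h, then stimulated for 1 h with 100 ng/mL LPS, 10 ng/mL BLP or 1 μM CpG. Activated NFκB p65 in nuclear extracts was measured by TransAM ELISA in duplicate.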

[4] = target: T2, Toll-like receptor 9 (Mus musculus) (UniProt Q9EQU3); test: Inhibition of TLR9-mediated NFkappaB p65 activation in CpG-stimulated BALB/c mouse BMDM at 5 ug/ml preincubated for 18 hrs followed by CpG challenge measured after 1 hr by TransAM ELISA; in short: as §1
T2 sequence (whole entry): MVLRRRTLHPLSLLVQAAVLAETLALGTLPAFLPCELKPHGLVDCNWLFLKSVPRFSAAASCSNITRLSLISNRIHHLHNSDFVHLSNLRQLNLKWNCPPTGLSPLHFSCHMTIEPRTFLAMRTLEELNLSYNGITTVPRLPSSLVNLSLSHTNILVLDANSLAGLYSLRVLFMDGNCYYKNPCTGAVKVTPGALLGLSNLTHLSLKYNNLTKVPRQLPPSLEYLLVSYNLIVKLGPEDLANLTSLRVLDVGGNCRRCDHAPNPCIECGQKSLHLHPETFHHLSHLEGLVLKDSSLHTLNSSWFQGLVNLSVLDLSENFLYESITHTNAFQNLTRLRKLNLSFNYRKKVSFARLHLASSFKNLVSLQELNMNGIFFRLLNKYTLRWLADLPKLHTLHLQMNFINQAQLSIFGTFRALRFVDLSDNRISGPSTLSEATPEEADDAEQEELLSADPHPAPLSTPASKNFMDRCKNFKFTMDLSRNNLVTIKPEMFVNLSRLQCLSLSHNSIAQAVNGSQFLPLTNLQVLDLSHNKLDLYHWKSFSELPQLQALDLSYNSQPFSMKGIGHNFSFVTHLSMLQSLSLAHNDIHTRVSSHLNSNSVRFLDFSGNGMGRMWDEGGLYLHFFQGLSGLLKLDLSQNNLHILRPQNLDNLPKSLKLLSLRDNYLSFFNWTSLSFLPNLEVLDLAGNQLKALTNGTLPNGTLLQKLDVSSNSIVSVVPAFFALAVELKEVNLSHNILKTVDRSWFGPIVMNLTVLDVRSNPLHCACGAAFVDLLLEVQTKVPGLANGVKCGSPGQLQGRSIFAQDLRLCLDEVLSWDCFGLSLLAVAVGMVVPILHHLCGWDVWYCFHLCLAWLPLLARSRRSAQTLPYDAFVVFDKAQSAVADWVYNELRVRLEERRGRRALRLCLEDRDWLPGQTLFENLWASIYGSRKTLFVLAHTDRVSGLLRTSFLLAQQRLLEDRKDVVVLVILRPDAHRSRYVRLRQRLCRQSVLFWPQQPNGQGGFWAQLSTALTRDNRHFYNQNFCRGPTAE

CN(C)CCS(=O)(=O)Cc1ccc(Br)cc1
inhibition [1]: Active | Activity (BMDC): inactive | Activity (Mus musculus [2]): Active | Activity (Mus musculus [3]): Active | inhibition (TLR2/TLR6 (Mus musculus)): Active | inhibition [4]: Active

Reference: ChEMBL document CHEMBL3108700, “Designing anti-inflammatory drugs from parasitic worms: a synthetic small molecule analogue of the Acanthocheilonema viteae product ES-62 prevents development of collagen-induced arthritis” (J Med Chem, 2013)
